The results in this text go back to ChEMBL document CHEMBL1149436, “New bicyclic cannabinoid receptor-1 (CB1-R) antagonists” (Bioorg Med Chem Lett, 2006).

In one data set the target is Cannabinoid receptor 2 (Homo sapiens, UniProt P34972). In words: Binding affinity to human CB2 receptor expressed in CHOK1 cells. Format: cell-based, CHO-K1.
For data set [1], the target named is T1, Cannabinoid receptor 1 (Homo sapiens, UniProt P21554). In words: biochemical. Format: cell-based, HEK293.
For data set [2], the target named is T1, Cannabinoid receptor 1. In words: Functional activity at human CB1 receptor transfected in CHOK1 cells by [35SGTP]gammaS assay. Format: cell-based, CHO-K1. In general terms: GTPγS is a poorly hydrolysed GTP analogue; its binding reports G protein activation.
Data set [3] can be described thus: Half life in Beagle dog at 0.5 mg/kg, iv. Format: ADME, organism-based, Canis lupus familiaris. The arrangement: dose 0.5 mg/kg, route intravenous. Particulars: in vivo. The procedure, abridged: (§1)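 Male beagle dogs, 0.5 mg/kg iv. Vehicle: 6.7% EtOH/60% CD/33.3% PEG 400 or Transcutol P, depending on compound; amorphous solid used for iv. Plasma levels by LC-MS/MS after protein precipitation.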

Data set [4] deals with Rattus norvegicus. In words: Anorectic activity assessed in a fasting-induced re-feeding model in Sprague-Dawley rat at 1 mg/kg, po relative to control. Format: functional. The procedure, abridged:
(§2)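 Male CD rats fasted overnight, dosed orally the next morning with suspension in 0.5% methylcellulose. Food returned 0.5 h after dosing; cumulative intake measured 1.5 h later, expressed as % change versus vehicle-treated controls.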

Data set [5] is described as follows: Bioavailability in Sprague-Dawley rat at 1 mg/kg, iv. The settings on record: in vivo. Format: ADME, organism-based. The procedure, abridged: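 Male Sprague-Dawley rats: iv dosing 1 mg/kg via jugular cannula (20% EtOH/80% CD or Transcutol P/CD); oral dosing of crystalline solid in 0.5% methylcellulose. Plasma by LC-MS/MS after protein precipitation.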
A short description of data set [6]: Half life in Sprague-Dawley rat at 1 mg/kg, iv. Format: ADME, organism-based. The arrangement: dose 1 mg/kg, route intravenous. Particulars: in vivo. The procedure, abridged: (§3)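 Male Sprague-Dawley rats, 1 mg/kg iv via jugular vein cannula, amorphous solid in 20% EtOH/80% CD or Transcutol P/CD depending on compound. Plasma levels by LC-MS/MS after protein precipitation.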

Data set [7] in a line: Volume of distribution in Beagle dog at 0.5 mg/kg, iv. Format: ADME, organism-based, Canis lupus familiaris. The arrangement: dose 0.5 mg/kg, route intravenous. The settings on record: in vivo, read-out: Vdss. The gist of the method:
as §1

Data set [8] can be described thus: Plasma clearance in Beagle dog at 0.5 mg/kg, iv. Format: ADME, organism-based, Canis lupus familiaris. The arrangement: dose 0.5 mg/kg, route intravenous. The gist of the method:
as §1

A further data set relates to Mus musculus. Briefly: Ability to reverse CP-55940-stimulated responses in mice at 1 mg/kg, sc. Format: functional, organism-based. The arrangement: dose 1 mg/kg. The procedure, abridged: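 Mouse challenge assay from the 'tetrad': reversal of CP-55940-stimulated analgesia and hypothermia, test agent given sc.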
Data set [9] deals with Rattus norvegicus. In words: Anorectic activity assessed in a fasting-induced re-feeding model in Sprague-Dawley rat at 3 mg/kg, po relative to control. Format: functional. The procedure, abridged: as §2
A short description of data set [10]: Plasma clearance in Sprague-Dawley rat at 1 mg/kg, iv. Format: ADME, organism-based. The arrangement: dose 1 mg/kg, route intravenous. The procedure, abridged:
as §3

Data set [11] is described as follows: Volume of distribution in Sprague-Dawley rat at 1 mg/kg, iv. Format: ADME, organism-based. The arrangement: dose 1 mg/kg, route intravenous. Particulars: in vivo, read-out: Vdss. The gist of the method:
as §3

The test system of data set [12] is Rattus norvegicus. Briefly: Anorectic activity assessed in a fasting-induced re-feeding model in Sprague-Dawley rat at 0.3 mg/kg, po relative to control. Format: functional. The gist of the method:
as §2

Data set [13] deals with Rattus norvegicus. Briefly: Anorectic activity assessed in a fasting-induced re-feeding model in Sprague-Dawley rat at 10 mg/kg, po relative to control. Format: functional. The gist of the method: as §2

Activity calls are given as the source filed them. No cut-off for these calls is given here.

T1 sequence (P21554 whole entry): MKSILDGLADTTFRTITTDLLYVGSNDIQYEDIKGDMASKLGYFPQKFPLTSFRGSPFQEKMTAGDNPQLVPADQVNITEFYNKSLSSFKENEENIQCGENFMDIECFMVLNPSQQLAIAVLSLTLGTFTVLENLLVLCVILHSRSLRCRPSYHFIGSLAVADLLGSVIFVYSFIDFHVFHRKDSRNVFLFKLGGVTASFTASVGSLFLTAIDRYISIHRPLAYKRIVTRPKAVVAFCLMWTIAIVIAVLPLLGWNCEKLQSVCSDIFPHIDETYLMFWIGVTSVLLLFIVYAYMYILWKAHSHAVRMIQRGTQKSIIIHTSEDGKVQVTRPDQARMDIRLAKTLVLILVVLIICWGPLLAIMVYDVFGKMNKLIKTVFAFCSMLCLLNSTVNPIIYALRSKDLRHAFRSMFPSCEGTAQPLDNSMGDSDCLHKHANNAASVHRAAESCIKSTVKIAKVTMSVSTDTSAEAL
Chain of Cannabinoid receptor 2 (P34972 whole entry): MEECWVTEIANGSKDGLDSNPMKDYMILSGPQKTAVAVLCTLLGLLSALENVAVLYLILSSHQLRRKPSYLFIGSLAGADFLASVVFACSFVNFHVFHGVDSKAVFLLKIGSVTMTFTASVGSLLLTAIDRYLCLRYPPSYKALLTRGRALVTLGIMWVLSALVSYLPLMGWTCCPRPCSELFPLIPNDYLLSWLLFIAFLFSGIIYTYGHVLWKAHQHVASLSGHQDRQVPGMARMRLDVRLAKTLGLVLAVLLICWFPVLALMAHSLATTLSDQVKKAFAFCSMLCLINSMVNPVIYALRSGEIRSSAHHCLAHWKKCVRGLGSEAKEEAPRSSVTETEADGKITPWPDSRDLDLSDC

`O=c1c2nn(-c3ccccc3Cl)c(-c3ccc(Cl)cc3)c2ncn1CCF`: on Cannabinoid receptor 2, the Ki (as a rule, a measure of affinity in units of concentration, obtained from inhibition or displacement) is greater than 10 µM.
Still for that read-out and setting: with `CC(F)(F)Cn1cnc2c(-c3ccc(Cl)cc3)n(-c3ccccc3Cl)nc2c1=O` the figure was greater than 10 µM.
Take `CC(C)c1nc2c(-c3ccc(Cl)cc3)n(-c3ccccc3Cl)nc2c(=O)n1CC(F)(F)F`: the Ki on Cannabinoid receptor 2 is greater than 10 µM; at Cannabinoid receptor 1 [1] it was 0.006 µM; at Cannabinoid receptor 1 [2], 0.013 µM.
In the same order, the values of `CCc1nc2c(-c3ccc(Cl)cc3)n(-c3ccccc3Cl)nc2c(=O)n1CC(F)(F)F` are greater than 10 µM, 0.001 µM and 0.003 µM.
With `CC(C)n1cnc2c(-c3ccc(Cl)cc3)n(-c3ccccc3Cl)nc2c1=O`, the Ki at Cannabinoid receptor 1 [1] came out at 0.021 µM.
Take `O=c1c2nc(-c3ccccc3Cl)n(-c3ccc(Cl)cc3)c2ncn1CC(F)(F)F`: the Ki was greater than 10 µM at Cannabinoid receptor 2, 0.001 µM at Cannabinoid receptor 1 [1] and 0.001 µM on Cannabinoid receptor 1 [2].
Take `O=c1c2nn(-c3ccccc3Cl)c(-c3ccc(Cl)cc3)c2ncn1C1CCCCC1`: the Ki was greater than 10 µM at Cannabinoid receptor 2 and 0.02 µM at Cannabinoid receptor 1 [1].
In the case of `O=c1c2nn(-c3ccccc3Cl)c(-c3ccc(Cl)cc3)c2ccn1CC(F)(F)F`, the inhibitory constant (Ki) at Cannabinoid receptor 2 is greater than 10 µM; on Cannabinoid receptor 1 [1], 0.001 µM; at Cannabinoid receptor 1 [2], 0.001 µM.
As to `CCn1cnc2c(-c3ccc(Cl)cc3)n(-c3ccccc3Cl)nc2c1=O`, the inhibition constant Ki at Cannabinoid receptor 2 is greater than 10 µM.
Still for that read-out and setting: the result for `O=c1c2nn(-c3ccccc3Cl)c(-c3ccc(Cl)cc3)c2ncn1Cc1ccccc1` reads greater than 10 µM.
Take `O=c1c2nn(-c3ccc(Cl)cc3)c(-c3ccccc3Cl)c2ncn1C1CCCCC1`: the Ki on Cannabinoid receptor 2 was greater than 10 µM; at Cannabinoid receptor 1 [1], 0.038 µM.
As for `O=c1c2nn(-c3ccccc3Cl)c(-c3ccc(Cl)cc3)c2ncn1CC(F)(F)F`, the half-life (in general, how long it takes for the measured level to halve) in data set [3] was 223 h; in data set [6], 2.6 h. In addition, the values for the Activity in the data set with Rattus norvegicus [4], in the data set with Rattus norvegicus [9] and in the data set with Rattus norvegicus [12] were -32%, -78% and -23%, respectively. Further, in data set [5], the bioavailability – broadly, dose-corrected exposure relative to a reference, in per cent – came to 62%. Further, the inhibitory constant (Ki) at Cannabinoid receptor 2 is greater than 10 µM. Further, the Vd was 10 L/kg in data set [7] and 9.2 L/kg in data set [11]. Besides, the clearance (as a rule, the volume of plasma or blood freed of the substance per unit of time) in data set [8] is 0.54 mL/min/kg; in data set [10], 45 mL/min/kg. The outcome with Mus musculus was Active.
The molecule `CCCn1cnc2c(-c3ccc(Cl)cc3)n(-c3ccccc3Cl)nc2c1=O` had an inhibition constant Ki on Cannabinoid receptor 2 greater than 10 µM.
Consider `O=c1c2nn(-c3ccccc3Cl)c(-c3ccc(Cl)cc3)c2ncn1N1CCCCC1`, for which the inhibitory constant (Ki) at Cannabinoid receptor 2 was greater than 10 µM; at Cannabinoid receptor 1 [1] it was 0.012 µM; on Cannabinoid receptor 1 [2], 0.02 µM.
As to `O=c1c2nn(-c3ccccc3Cl)c(-c3ccc(Cl)cc3)c2cnn1CC(F)(F)F`, the results for the inhibitory constant (Ki) at Cannabinoid receptor 2, on Cannabinoid receptor 1 [1] and at Cannabinoid receptor 1 [2] were greater than 10 µM, 0.008 µM and 0.004 µM, respectively.
Consider `CCC(CC)n1cnc2c(-c3ccc(Cl)cc3)n(-c3ccccc3Cl)nc2c1=O`, for which, on Cannabinoid receptor 1 [1], the affinity, expressed as Ki, was 0.026 µM.
At Cannabinoid receptor 2, `O=c1c2nn(-c3ccccc3Cl)c(-c3ccc(Cl)cc3)c2ncn1CC(F)F` came in with a Ki greater than 10 µM.
As to `O=c1c2nn(-c3ccccc3Cl)c(-c3ccc(Cl)cc3)c2ncn1CCC(F)(F)F`, at Cannabinoid receptor 2, the inhibitory constant (Ki) is greater than 10 µM.
As for `O=c1c2nn(-c3ccc(Cl)cc3)c(-c3ccccc3Cl)c2ncn1CC(F)(F)F`, the Ki at Cannabinoid receptor 2 was greater than 10 µM; on Cannabinoid receptor 1 [1] it was 0.028 µM.
As to `Cc1nc2c(-c3ccc(Cl)cc3)n(-c3ccccc3Cl)nc2c(=O)n1CC(F)(F)F`, the half-life in data set [3] was 39 h; in data set [6], 4.7 h. Moreover, the Activity is -35% in the data set with Rattus norvegicus [4], -59% in the data set with Rattus norvegicus [13] and -42% in the data set on Rattus norvegicus [9]. The molecule also showed a bioavailability in data set [5] of 7%. This molecule also had an inhibition constant (Ki) at Cannabinoid receptor 2 greater than 10 µM. The Vd turned out to be 17 L/kg in [7] and 7.7 L/kg in [11]. Besides, the clearance in [8] came to 10 mL/min/kg; in data set [10], 32 mL/min/kg. In addition, the outcome with Mus musculus was Active.
